# Hits are enriched below; roughly 2.6% of the tested compounds scored in any of these assays.
# ABHD4 inh: inhibits mouse alpha/beta hydrolase domain 4 | 370,000 compounds, 0.54% hits | Q8VD66 | AID 720543 | purified mABHD4, FP-Rh probe fluorescence polarization | inhibition, % at 8.92 µM;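 active = inhibition exceeding the mean over every tested compound plus 3 SD, cut at about 30% in these data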
# Target sequence (Q8VD66 whole entry, looked up, the tested form may be a part): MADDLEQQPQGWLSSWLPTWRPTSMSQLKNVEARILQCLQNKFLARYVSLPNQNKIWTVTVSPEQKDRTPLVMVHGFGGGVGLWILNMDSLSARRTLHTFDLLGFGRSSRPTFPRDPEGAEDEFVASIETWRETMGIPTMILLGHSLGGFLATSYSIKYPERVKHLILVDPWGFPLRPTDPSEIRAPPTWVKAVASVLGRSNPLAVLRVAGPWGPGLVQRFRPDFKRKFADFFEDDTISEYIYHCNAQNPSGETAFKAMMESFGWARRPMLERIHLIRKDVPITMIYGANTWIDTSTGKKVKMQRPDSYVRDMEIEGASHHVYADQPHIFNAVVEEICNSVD
#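 Doses – 8.92 µM, single dose · Material – wild-type mouse ABHD4 protein · Replication – single well per compound (singlicate) · Measure – percent inhibition of probe binding, normalized to plate controls · Schedule – 45 min compound pre-incubation plus 60 min probe step, 25 °C · Detection – fluorescence polarization with parallel and perpendicular emission, 525/598 nm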
# SIAE inh: inhibitors of human sialic acid acetylesterase SIAE. SIAE FP-Rh probe binding, fluorescence polarization. inhibition, % at 9.66 µM. 370,000 compounds, 0.69% hits. Q9HAT2;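 active = inhibition above a cutoff: mean of compounds within the control limits plus 3 SD of those, cut at about 17% in these data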
# PRMT1 inh: blocks human protein arginine methyltransferase 1; Q99873; AID 652257; inhibition, % at 2.79 µM; 370,000 compounds, 1.3% hits; recombinant PRMT1, activity-based probe fluorescence polarization;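 active = inhibition above about 21% made by adding two undisclosed values, limit read from the data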
# HTRA1 inh: inhibitors of human serine peptidase HTRA1; Q92743; recombinant HTRA1, FP-rhodamine activity-based probe, fluorescence polarization; inhibition, % at 5.96 µM; 340,000 compounds, 0.5% hits; AID 504803; in the data active = inhibition above about 36%
# TCR CD3 inh: human TCR-CD3 binding inhibition; AID 651800; 360,000 compounds, 0.37% hits; inhibition, % at 9.4 µM; TAMRA-labeled TCR probe fluorescence, biochemical; in the data active = inhibition above about 19%;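 note: recombinant mutant TCR 2C K166C tagged with TAMRA read by polarization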
# ABHD4 confirm: confirmation of mouse ABHD4 inhibitors; shares compounds with ABHD4 inh; purified mABHD4, FP-Rh probe fluorescence polarization; inhibition, % at 8.92 µM; 1,800 compounds, 55% hits;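 active = mean inhibition across replicates above the hit cutoff set in the primary screen, cut at about 30% in these data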
# Hits are given with their value; 0 = inactive; - = not tested or not shown.
SMILES,ABHD4 inh,SIAE inh,PRMT1 inh,HTRA1 inh,TCR CD3 inh,ABHD4 confirm
CCN(CC)c1ccc(/C=C2/C(=O)ON=C2C)cc1,0,0,0,0,0,-
Cc1ccc(-n2nc(C)c3c2OC(N)=C(C#N)C3c2ccc(F)cc2)cc1 (stereo not given),37,0,0,0,0,0
N#CC1=C2N=C(N)c3ccccc3N2C2=C(C(=O)CCC2)C1c1ccc(F)cc1 (stereo not given),0,0,0,0,0,-
Oc1ccc(N=Cc2cc(Br)c(N3CCOCC3)o2)cc1,42,0,0,0,32,0
O=C1c2ccccc2C(=O)N1c1nccs1,0,0,0,0,0,-
COc1ccc(S(=O)(=O)N2CCCCC2)cc1NC(=O)CCc1nc2ccccc2c(=O)[nH]1,0,0,0,0,0,-
O=C(O)c1ccc(Nc2ccc(Cl)c(Cl)c2)c([N+](=O)[O-])c1,43.5,0,0,0,0,62.2
COC(=O)[C@]12C[C@H](CC(=O)N3CCSCC3)C(=O)N(Cc3ccccc3)C1=C[C@H](C(C)(C)C)O[C@@H]2C,0,0,0,-,0,-
O=C(O)c1ccc2c(c1)C(=O)/C(=C\c1ccco1)C2=O,30,0,34,0,0,0
O=C1CN(c2ccccc2F)C(=O)CN1c1ccccc1F,0,0,0,0,0,-
COc1ccc(NC(=O)C(C)(C)Oc2ccc(Cl)cc2)cn1,0,0,0,0,0,-
CC(C)c1ccc(Nc2ccc(C(=O)O)cc2[N+](=O)[O-])cc1,60.8,0,0,0,0,69.0
Nc1[nH]c(C(=O)c2ccccc2)c(-c2ccc(Br)cc2)c1C(=O)N1CCN(CCO)CC1,0,0,0,-,-,-
CCSC(=O)N=Nc1ccc(O)cc1,33,0,0,0,0,0
CC(=O)Oc1ccc(C(=O)OCC(=O)c2c(N)n(C)c(=O)n(C)c2=O)cc1OC(C)=O,45.6,0,0,0,0,0
Cc1noc(NS(=O)(=O)c2ccc(NC(=O)CSc3ncccn3)cc2)c1C,0,0,0,0,0,-
Cc1cc(NC(=O)COC(=O)c2ccc(S(=O)(=O)C(F)F)cc2)n(-c2ccccc2)n1,0,0,0,0,0,-
COc1ccc(NC(=O)c2ccccc2NC(=O)NC2CCCCC2)cc1,46.8,0,0,0,0,0
Cc1nn(-c2ccccc2)c(Cl)c1C(=O)NCC(C)C,0,0,0,0,0,-
CCOC(=O)c1c(CSc2ccccc2)n(C)c2cc(Br)c(O)c(CN(C)C)c12,39,0,0,0,0,0
Cc1ccc2nc(-c3ccc(C#N)cc3)c(Cc3cccc(F)c3)n2c1,0,0,0,-,0,-
O=C(CCc1ccccc1)N[C@H]1[C@@H](O)CCC[C@]12C(=O)N(Cc1ccccc1)c1ccccc12,0,0,0,-,-,-
CN(C)c1cccc(O)c1,51,0,0,0,0,0
CC1=NN(C(N)=S)C(=O)C1N=Nc1c(Br)cc(Br)cc1Br (stereo not given),30,0,0,0,0,57
Cc1ccc2ccc(C(Nc3ccccn3)c3ccccc3)c(O)c2n1 (stereo not given),0,0,0,0,0,-
SMILES,ABHD4 inh,SIAE inh,PRMT1 inh,HTRA1 inh,TCR CD3 inh,ABHD4 confirm
CCOC(=O)c1c(CSc2ccc(C)cc2)n(C)c2cc(Br)c(O)c(CN(C)C)c12,40,0,0,0,0,0
CCOC(=O)N1CCN(C(=O)c2noc3c2COc2ccccc2-3)CC1,0,0,0,0,0,-
CCOc1cc(Br)cc(C(c2c(C(=O)O)[nH]c3ccccc23)c2c(C(=O)O)[nH]c3ccccc23)c1O,61,0,0,0,0,68
C[C@H]1CN(C(=O)OC(C)(C)C)CCN1c1ccc(N2CCS(=O)(=O)CC2)c(C#N)c1,0,0,0,-,0,-
O=C(/C=C/c1ccccc1)NC(=S)NNC(=O)c1cccnc1,0,0,0,0,0,-
CN1C(=O)c2cc(NS(=O)(=O)c3cccc(F)c3)ccc2OC[C@@H]2O[C@H](CC(=O)O)CC[C@H]21,0,0,0,-,-,-
O=c1cc(O)c2ccc(O)cc2o1,0,0,0,0,0,-
O=C(NNc1ccc([N+](=O)[O-])cc1[N+](=O)[O-])C1C2CCCCC21 (stereo not given),0,0,0,0,0,-
CCOC(=O)c1c(CN2CCOCC2)n(-c2ccccc2)c2cc(Br)c(O)c(CN(C)C)c12,0,0,0,0,0,-
CSc1nnc(-c2ccco2)c(-c2ccco2)n1,40,0,59,0,0,46
COc1ccc(C(=O)Nc2cc(OC)c(Cl)cc2OC)cc1,0,0,0,0,0,-
COc1ccccc1CCNC(=O)c1ccc(Br)s1,118.5,0,0,0,0,0
N#CCC[C@@H]1CC[C@]2(CCCN(Cc3ccc(Cl)cc3)C2)O1,0,0,0,-,-,-
CSC1=NSC2=NC(=O)/C(=C/c3coc4ccccc4c3=O)C(=N)N12,0,0,0,0,0,-
CCN(CC)C(=O)/C=C/c1ccccc1,0,0,0,0,0,-
O=C(OC12CCCN(C1)/C(=C/c1ccccc1)C2)C1CCCCC1 (stereo not given),0,0,0,-,-,-
CCCCCCC(=O)Nc1nc(C)c(-c2csc(Nc3cc(OC)ccc3OC)n2)s1,33.8,0,0,0,0,48.6
Nc1nc2c(ncn2[C@@H]2O[C@H](C(=O)N[C@H](Cc3ccccc3)C(=O)NCc3ccccc3)[C@@H](O)[C@H]2O)c(=O)[nH]1,0,0,0,-,0,-
O=C(O)c1ccc(N2CCN(c3ccc(Cl)cc3)CC2)c([N+](=O)[O-])c1,38.0,0,0,0,0,46.8
COc1ccc(-n2ccnc(SCC(=O)NC3CCCC3)c2=O)cc1OC,0,0,0,0,0,-
CCCC1=NN2C(=N)/C(=C\c3ccc(SCc4ccco4)o3)C(=O)N=C2S1,-,-,-,0,-,-
NS(=O)(=O)c1ccc(CCNC(=O)CN2C(=O)NC(c3ccccc3)(c3ccccc3)C2=O)cc1,49,0,0,0,0,0
O=C(CSc1nnc(-c2ccco2)c(-c2ccco2)n1)Nc1ccccc1,51,0,48,0,0,39
O=C1CCCN1c1ccc(S(=O)(=O)N2CCCCC2)cc1[N+](=O)[O-],0,0,0,0,0,-
F[B-](F)(F)COCc1ccccc1C#Cc1ccccc1,77,0,0,-,0,79
c1ccc(-n2c(SCc3cccc4ccccc34)nnc2-c2ccccn2)cc1,0,0,0,-,-,-
COC(=O)[C@]12C[C@H](CC(=O)NCCc3ccccc3OC)C(=O)N(Cc3ccc(Cl)cc3Cl)C1=C[C@H](C(C)(C)C)O[C@@H]2C,0,0,0,-,-,-
CCOc1ccc(-n2c(SCC(=O)Nc3ccc(S(=O)(=O)Nc4cc(C)nc(C)n4)cc3)nnc2-c2ccc(C)cc2)cc1,0,0,0,-,-,-

# Bioassay records (PubChem BioAssay)
